Values after ≈ are worked out from the molar mass of the structure shown.
Experiments:
Assay type in all cases: functional
Escherichia coli = assay: Antibacterial activity against 1 x 10^4 cfu/mL Escherichia coli ATCC 11303 after 24 hrs by NCCLS M7-A6 microtiter broth dilution method; conditions: ATCC 11303, 24 h
Staphylococcus aureus [1] = assay: Antibacterial activity against 1 x 10^4 cfu/mL Staphylococcus aureus ATCC 29213 after 24 hrs by NCCLS M7-A6 microtiter broth dilution method; conditions: ATCC 29213, 24 h
Staphylococcus aureus [2] = assay: Antibacterial activity against 1 x 10^4 cfu/mL methicillin-resistant Staphylococcus aureus ATCC 700699 after 24 hrs by NCCLS M7-A6 microtiter broth dilution method; conditions: ATCC 700699, 24 h
In short: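 Bacteria pre-cultured in LB broth 24 h at 37 °C. Colonies suspended in sterile saline and adjusted to 0.5 McFarland (625 nm, 1–2 × 10⁸ cfu/mL), then diluted 1:10,000 in LB. Compounds from a 4 mg/mL DMSO stock were two-fold serially diluted across a 96-well plate, 200 down to 0.39 µg/mL. MIC80 was the lowest concentration preventing visible growth (>80% inhibition).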

Bacillus subtilis = assay: Antibacterial activity against 1 x 10^4 cfu/mL Bacillus subtilis ATCC 33712 after 24 hrs by NCCLS M7-A6 microtiter broth dilution method; conditions: ATCC 33712, 24 h
Candida albicans = assay: microbe, parasite or virus in culture; conditions: ATCC 6258, 48 h

SMILES | MIC80 (Escherichia coli) [µg/mL] | MIC80 (Staphylococcus aureus [1]) [µg/mL] | MIC80 (Staphylococcus aureus [2]) [µg/mL] | MIC80 (Bacillus subtilis) [µg/mL] | MIC80 (Candida albicans) [µg/mL]
COc1ccc(-c2oc3ccc(C)cc3c2C(=O)c2cc(F)c(F)cc2Br)cc1 | > 200 | > 200 | > 200 | > 200 | > 200
COc1ccc(-c2oc3ccc(C)cc3c2C(=O)c2ccc(Cl)cc2)cc1 | > 200 | > 200 | > 200 | > 200 | > 200
CC1(C)S[C@@H]2[C@H](NC(=O)Cc3ccccc3)C(=O)N2[C@H]1C(=O)[O-].[Na+] [PENICILLIN G SODIUM] | 0.78 | 3.12 | 3.12 | < 0.39 | –
CC(C)(O/N=C(\C(=O)N[C@@H]1C(=O)N2C(C(=O)[O-])=C(C[n+]3ccccc3)CS[C@H]12)c1csc(N)n1)C(=O)O [CEFTAZIDIME] | > 200 | 0.78 (≈ 1.43 µM) | 12.5 (≈ 22.9 µM) | 6.25 (≈ 11.4 µM) | –
Oc1ccc(/C=C/c2cc(O)cc(O)c2)cc1 [RESVERATROL] | 25 (≈ 110 µM) | 25 (≈ 110 µM) | 25 (≈ 110 µM) | 25 (≈ 110 µM) | > 200
COc1ccc(-c2oc3ccc(C)cc3c2C(=O)c2cccc(OC)c2O)cc1 | > 200 | > 200 | > 200 | > 200 | > 200
COc1ccc(-c2oc3ccc(C)cc3c2C(=O)c2cccc(OC)c2OC)cc1 | > 200 | > 200 | > 200 | > 200 | > 200
COc1ccc(-c2oc3ccc(C)cc3c2C(=O)c2ccc(O)c(C)c2)cc1 | 0.78 (≈ 2.09 µM) | 0.78 (≈ 2.09 µM) | 0.78 (≈ 2.09 µM) | 1.56 (≈ 4.19 µM) | > 200
COc1ccc(-c2oc3ccc(C)cc3c2C(=O)c2cc(OC)cc(OC)c2)cc1 | > 200 | > 200 | > 200 | > 200 | > 200
CO/N=C(\C(=O)N[C@@H]1C(=O)N2C(C(=O)O)=C(COC(C)=O)CS[C@H]12)c1csc(N)n1 [CEFOTAXIME] | > 200 | 3.12 (≈ 6.85 µM) | 3.12 (≈ 6.85 µM) | 0.78 (≈ 1.71 µM) | –
CC(=O)N1CCN(c2ccc(OCC3COC(Cn4ccnc4)(c4ccc(Cl)cc4Cl)O3)cc2)CC1 (centres undefined) [KETOCONAZOLE] | – | – | – | – | < 0.39
COc1ccc(-c2oc3ccc(C)cc3c2C(=O)c2cc(OC)c(OC)c(OC)c2)cc1 | > 200 | > 200 | > 200 | > 200 | > 200
COc1ccc(-c2oc3ccc(C)cc3c2C(=O)c2ccc(O)c(I)c2)cc1 | 3.12 (≈ 6.44 µM) | 0.78 (≈ 1.61 µM) | 0.78 (≈ 1.61 µM) | 1.56 (≈ 3.22 µM) | > 200
COc1ccc(-c2oc3ccc(C)cc3c2C(=O)c2ccc(O)cc2)cc1 | 0.78 (≈ 2.18 µM) | < 0.39 | 0.78 (≈ 2.18 µM) | 0.78 (≈ 2.18 µM) | > 200
COc1ccc(-c2oc3ccc(C)cc3c2C(=O)c2cc(Cl)cc(Cl)c2)cc1 | > 200 | > 200 | > 200 | > 200 | > 200
COc1ccc(C(=O)c2c(-c3ccc(OC)cc3)oc3ccc(C)cc23)cc1 | > 200 | > 200 | > 200 | > 200 | > 200
COc1ccc(-c2oc3ccc(C)cc3c2C(=O)c2ccccc2Br)cc1 | > 200 | > 200 | > 200 | 0.78 (≈ 1.85 µM) | > 200
Clc1ccc(COC(Cn2ccnc2)c2ccc(Cl)cc2Cl)c(Cl)c1.O=[N+]([O-])O (centres undefined) [MICONAZOLE NITRATE] | – | – | – | – | < 0.39
COc1ccc(-c2oc3ccc(C)cc3c2C(=O)c2cc(O)cc(OC)c2)cc1 | 0.78 (≈ 2.01 µM) | < 0.39 | 0.78 (≈ 2.01 µM) | 0.78 (≈ 2.01 µM) | > 200
